≈ marks a conversion by molar mass, not a printed value. Where a SMILES comes first, the peptide text is derived from it. [ ]: non-standard residue; d: D form. 3Abz = Nc1cccc(C(=O)O)c1
Assays:
[1] = test system: Staphylococcus epidermidis; experiment: Antibacterial activity against methicillin-resistant Staphylococcus epidermidis ATCC 51625 assessed as growth inhibition after 18 hrs by CLSI microdilution broth assay; assay type: functional; conditions: ATCC 51625, 18 h
Summary of the method: (§1)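 Modified CLSI broth microdilution in Mueller-Hinton broth. Wells held 90 µL of about 2 × 10^5 CFU/mL inoculum plus 10 µL of serially diluted peptidomimetic, range 0.7-100 µg/mL. Plates were incubated overnight with agitation at 37 °C and absorbance read at 600 nm after 18 h. Controls: inoculum without compound, and uninoculated broth. Run in triplicate.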

[2] = Induction of hemolysis in human RBC assessed as hemoglobin release after 1 hr by microtiter plate reader analysis; assay type: cell-based, Erythrocyte; conditions: for HC10: erythrocyte, 1 h; for HC50 at 1 h: red blood cells
Summary of the method: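 Freshly isolated human RBCs washed three times in PBS (35 mM phosphate, 150 mM NaCl, pH 7.2) and used as a 4% (v/v) suspension. Mixed 1:1 with twofold serial dilutions of compound, incubated 1 h at 37 °C without agitation, then centrifuged. Supernatant A540 read. PBS defined 0% and 1% Triton X-100 defined 100% lysis; HC50 and HC10 derived.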

[3] = Selectivity ratio of HC50 for hemolysis in human RBC to MIC for Staphylococcus aureus
[4] = Retention time of the compound by HPLC analysis; assay type: physicochemical
Summary of the method: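 Analytical RP-HPLC on a C18 column (5 µm, 4.6 × 250 mm) at room temperature. Run a linear gradient of 0.5-60% acetonitrile containing 0.05% TFA against water containing 0.05% TFA at 0.5 mL/min.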

Escherichia coli = experiment: Antibacterial activity against Escherichia coli MTCC 723 assessed as growth inhibition after 18 hrs by CLSI microdilution broth assay; assay type: functional; conditions: MTCC 723, 18 h
Pseudomonas aeruginosa = experiment: Antibacterial activity against Pseudomonas aeruginosa MTCC 2295 assessed as growth inhibition after 18 hrs by CLSI microdilution broth assay; assay type: functional; conditions: MTCC 2295, 18 h
Staphylococcus aureus [5] = experiment: Antibacterial activity against Staphylococcus aureus MTCC 3160 assessed as growth inhibition after 18 hrs by CLSI microdilution broth assay; assay type: functional; conditions: MTCC 3160, 18 h
Bacillus subtilis = experiment: Antibacterial activity against Bacillus subtilis MTCC 2763 assessed as growth inhibition after 18 hrs by CLSI microdilution broth assay; assay type: functional; conditions: MTCC 2763, 18 h
Staphylococcus aureus [6] = experiment: Antibacterial activity against methicillin-resistant Staphylococcus aureus ATCC BAA-1720 assessed as growth inhibition after 18 hrs by CLSI microdilution broth assay; assay type: functional; conditions: ATCC BAA-1720, 18 h; summary of the method: as §1

Row | SMILES | MIC [1] | HC10 [2] | HC50 at 1 h [2] | Selectivity ratio [3] | Retention_time [4] | MIC (Escherichia coli) | MIC (Pseudomonas aeruginosa) | MIC (Staphylococcus aureus [5]) | MIC (Bacillus subtilis) | MIC (Staphylococcus aureus [6])
1 | N=C(N)NCCCC(NC(=O)C(CCCNC(=N)N)NC(=O)c1cccc(NC(=O)C(Cc2c[nH]c3ccccc23)NC(=O)C(CCCNC(=N)N)NC(=O)C(N)Cc2c[nH]c3ccccc23)c1)C(N)=O (stereo not given) (H-WRW[3Abz]RR-NH2; configuration not given here) | 25 µg/mL (≈ 25.6 µM) | 140 µg/mL | 370 µg/mL | 14.8 | 27.324 min | 60 µg/mL (≈ 61.4 µM) | 70 µg/mL (≈ 71.6 µM) | 25 µg/mL (≈ 25.6 µM) | 40 µg/mL (≈ 40.9 µM) | 25 µg/mL (≈ 25.6 µM)
2 | N=C(N)NCCCC(NC(=O)c1cccc(NC(=O)C(CCCNC(=N)N)NC(=O)C(N)Cc2c[nH]c3ccccc23)c1)C(N)=O (stereo not given) (H-WR[3Abz]R-NH2; configuration not given here) | 200 µg/mL (≈ 315 µM) | 300 µg/mL | > 500 µg/mL | > 3.3 | 24.184 min | 200 µg/mL (≈ 315 µM) | > 200 µg/mL | 150 µg/mL (≈ 236 µM) | 200 µg/mL (≈ 315 µM) | 150 µg/mL (≈ 236 µM)
3 | N=C(N)NCCCC(NC(=O)C(CCCNC(=N)N)NC(=O)c1cccc(NC(=O)C(CCCNC(=N)N)NC(=O)C(N)Cc2c[nH]c3ccccc23)c1)C(N)=O (stereo not given) (H-WR[3Abz]RR-NH2; configuration not given here) | 100 µg/mL (≈ 126 µM) | 325 µg/mL | > 500 µg/mL | > 5 | 22.64 min | > 200 µg/mL | > 200 µg/mL | 100 µg/mL (≈ 126 µM) | 170 µg/mL (≈ 215 µM) | 120 µg/mL (≈ 152 µM)
4 | N=C(N)NCCCC(NC(=O)C(Cc1c[nH]c2ccccc12)NC(=O)c1cccc(NC(=O)C(CCCNC(=N)N)NC(=O)C(N)Cc2c[nH]c3ccccc23)c1)C(N)=O (stereo not given) (H-WR[3Abz]WR-NH2; configuration not given here) | 75 µg/mL (≈ 91.4 µM) | 220 µg/mL | 400 µg/mL | 6.66 | 24.982 min | 150 µg/mL (≈ 183 µM) | 120 µg/mL (≈ 146 µM) | 60 µg/mL (≈ 73.1 µM) | 75 µg/mL (≈ 91.4 µM) | 50 µg/mL (≈ 60.9 µM)
5 | N=C(N)NCCCC(NC(=O)C(CCCNC(=N)N)NC(=O)c1cccc(NC(=O)C(CCCNC(=N)N)NC(=O)C(Cc2c[nH]c3ccccc23)NC(=O)C(N)Cc2c[nH]c3ccccc23)c1)C(N)=O (stereo not given) (H-WWR[3Abz]RR-NH2; configuration not given here) | 50 µg/mL (≈ 51.2 µM) | 200 µg/mL | 380 µg/mL | 7.6 | 27.34 min | 75 µg/mL (≈ 76.8 µM) | 100 µg/mL (≈ 102 µM) | 50 µg/mL (≈ 51.2 µM) | 70 µg/mL (≈ 71.6 µM) | 50 µg/mL (≈ 51.2 µM)
6 | N=C(N)NCCCC(NC(=O)c1cccc(NC(=O)C(Cc2c[nH]c3ccccc23)NC(=O)C(N)Cc2c[nH]c3ccccc23)c1)C(N)=O (stereo not given) (H-WW[3Abz]R-NH2; configuration not given here) | > 200 µg/mL | 100 µg/mL | 240 µg/mL | 2 | 28.661 min | 150 µg/mL (≈ 226 µM) | 170 µg/mL (≈ 256 µM) | 120 µg/mL (≈ 181 µM) | 150 µg/mL (≈ 226 µM) | 200 µg/mL (≈ 301 µM)
7 | N=C(N)NCCCC(NC(=O)C(CCCNC(=N)N)NC(=O)c1cccc(NC(=O)C(Cc2c[nH]c3ccccc23)NC(=O)C(N)Cc2c[nH]c3ccccc23)c1)C(N)=O (stereo not given) (H-WW[3Abz]RR-NH2; configuration not given here) | 75 µg/mL (≈ 91.4 µM) | 150 µg/mL | 400 µg/mL | 8 | 25.377 min | 120 µg/mL (≈ 146 µM) | 125 µg/mL (≈ 152 µM) | 50 µg/mL (≈ 60.9 µM) | 70 µg/mL (≈ 85.3 µM) | 50 µg/mL (≈ 60.9 µM)

From ChEMBL document CHEMBL3286351, “Antibacterial evaluation of structurally amphipathic, membrane active small cationic peptidomimetics: synthesized by incorporating 3-amino benzoic acid as peptidomimetic element” (Eur J Med Chem, 2014)
